Measurements as given in paper PMC5569645 (ACS Chemical Biology, 2017).
“Also recorded” adds a separate entry of the source.

Key:
[1] = target: NOD2 in native membrane vesicles (Homo sapiens, UniProt Q9HC29); format: binding; details: for binding to NOD2 in the native-membrane environment (in words) / relative binding strength: BSI; for binding to NOD2 in the native-membrane environment (in words): native-membrane vesicles; for relative binding strength: NOD2 in native membrane vesicles; for BSI signal on titration after preincubation with excess ligand 2: competition binding, membrane vesicles preincubated with ligand 2 (10 μM)
Sequence of NOD2 in native membrane vesicles (Q9HC29 whole entry): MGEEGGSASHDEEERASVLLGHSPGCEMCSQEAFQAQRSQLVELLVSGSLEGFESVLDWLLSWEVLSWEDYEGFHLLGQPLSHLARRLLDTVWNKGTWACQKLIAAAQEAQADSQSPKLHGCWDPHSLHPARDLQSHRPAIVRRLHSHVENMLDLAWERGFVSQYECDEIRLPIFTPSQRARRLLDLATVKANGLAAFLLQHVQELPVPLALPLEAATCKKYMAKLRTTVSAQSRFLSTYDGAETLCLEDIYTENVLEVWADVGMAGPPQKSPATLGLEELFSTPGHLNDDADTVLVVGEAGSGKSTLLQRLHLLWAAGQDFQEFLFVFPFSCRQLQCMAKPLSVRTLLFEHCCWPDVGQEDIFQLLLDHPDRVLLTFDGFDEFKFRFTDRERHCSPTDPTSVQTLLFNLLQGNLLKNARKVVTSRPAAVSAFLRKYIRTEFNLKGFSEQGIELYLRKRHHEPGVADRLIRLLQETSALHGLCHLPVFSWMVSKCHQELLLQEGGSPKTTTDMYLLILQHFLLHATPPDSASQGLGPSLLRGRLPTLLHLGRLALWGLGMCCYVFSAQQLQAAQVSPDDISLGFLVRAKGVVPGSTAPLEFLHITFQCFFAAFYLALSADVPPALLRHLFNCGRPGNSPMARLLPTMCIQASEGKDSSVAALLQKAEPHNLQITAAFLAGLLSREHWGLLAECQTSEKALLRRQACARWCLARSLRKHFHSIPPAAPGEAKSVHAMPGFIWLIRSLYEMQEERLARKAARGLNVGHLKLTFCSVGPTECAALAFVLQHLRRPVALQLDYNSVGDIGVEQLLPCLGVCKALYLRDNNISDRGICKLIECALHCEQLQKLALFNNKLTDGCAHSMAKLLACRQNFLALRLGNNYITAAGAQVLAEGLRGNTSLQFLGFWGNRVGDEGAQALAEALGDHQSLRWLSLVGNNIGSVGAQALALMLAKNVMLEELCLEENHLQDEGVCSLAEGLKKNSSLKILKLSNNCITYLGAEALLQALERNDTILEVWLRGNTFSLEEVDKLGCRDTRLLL
Procedure, shortened: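 Vesicles: about 1 × 10^8 HEK293T-Nod2Myc/tet-op cells in ice-cold HBSS with EDTA-free protease inhibitors, probe-sonicated to clarity, passed through a 220 nm filter (2 h, 6000g, 4 °C). Filtrate stored at 4 °C up to 4 days. Checked by DLS, FM1-43FX lipid stain and Western blot. Fixed vesicle amount plus ligand titration, 40 min dark, RT. BSI chip at 25 °C. Referenced to NOD2-negative HEK293T vesicles; single-site Langmuir fit. Competition: 10 μM excess ligand preincubation, then titration.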

[2] = target: T1, purified WT NOD2 (Homo sapiens, UniProt Q9HC29); assay: SPR binding assay, surface-tethered ligands and purified WT NOD2
T1 sequence (Q9HC29 whole entry): as above
Procedure, shortened: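 Amine-functionalized peptidoglycan derivatives coupled in separate lanes to carboxylic acid-terminated thioalkane self-assembled monolayers on gold. Purified Flag-tagged human WT NOD2 (insect-cell expressed, used within 3 days) flowed over at pH 6.5. Apparent dissociation constants taken from the adsorption isotherm, not a true KD.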

[3] = target: T1, purified WT NOD2; assay: Backscattering interferometry; format: binding
Procedure, shortened: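 Purified Flag-tagged human WT NOD2 from baculovirus/insect cells, stored at 4 °C and used within 3 days, at a fixed 10 nM in PBS pH 6.5. Increasing ligand, incubated 40 min at RT in the dark, then read by BSI on a passivated microfluidic chip at 25 °C. Phase change plotted against concentration; purified NOD1 signal under identical conditions subtracted. Single-site fit; run in triplicate, Kd reported as a range.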

| Compound | binding to NOD2 in the native-membrane environment (in words) [1] | Kd [2] [nM] | Kd [3] [nM] | Kd [1] [nM] | relative binding strength [1] | BSI signal on titration after preincubation with excess ligand 2 [1] |
| --- | --- | --- | --- | --- | --- | --- |
| CC(=O)N[C@H]1C(O)O[C@H](CO)[C@@H](O)[C@@H]1O[C@H](C)C(=O)O (some centres unmarked) [N-acetyl-muramic acid, reference compound] | did not bind; also recorded: does not bind or activate | – | – | – | – | – |
| N[C@H](CCC(=O)N[C@H](CCC[C@H](N)C(=O)O)C(=O)O)C(=O)O [iE-DAP, reference compound] | did not bind | – | – | – | – | – |
| CC(=O)N[C@@H]1[C@@H](O[C@H](C)C(=O)N[C@@H](C)C(=O)N[C@H](CCC(=O)O)C(N)=O)[C@H](O)[C@@H](CN)O[C@@H]1O [ligand 2, 6-amino-MDP-(LD)] | bind with high affinity | 4 to 10 | 2 to 10 | 3 to 30 | strong | no BSI signal |
| CC(=O)N[C@@H]1[C@@H](O[C@H](C)C(=O)N[C@@H](C)C(=O)N[C@@H](CCC(=O)O)C(N)=O)[C@H](O)[C@@H](CN)O[C@@H]1O [ligand 3, 6-amino-MDP-(LL)] | bind with high affinity | 10 to 18 | 1 to 6 | 3 to 30 | strong | – |
| CC(=O)N[C@@H]1[C@@H](O[C@H](C)C(=O)N[C@@H](C)C(=O)O)[C@H](O)[C@@H](CN)O[C@@H]1O [ligand 18] | indications of binding but unusual curves | 24 to 36 | 15 to 30 | – | strong | – |
| COC(=O)[C@H](C)NC(=O)[C@@H](C)O[C@H]1[C@H](O)[C@@H](CN)O[C@H](O)[C@@H]1NC(C)=O [ligand 19] | bind with high affinity; also recorded: strongly bound | 16 to 30 | 8 to 20 | 3 to 30 | strong | – |
| COC(=O)[C@@H](C)O[C@H]1[C@H](O)[C@@H](CN)O[C@H](O)[C@@H]1NC(C)=O [ligand 20] | bind with weak affinity; also recorded: weakly bound | 12 to 24 | 2 to 10 | 50 to 200 | weak | no BSI signal |
| COC(=O)[C@@H](C)O[C@H]1[C@H](O)[C@@H](CO)OC(O)[C@@H]1NC(C)=O (some centres unmarked) [ligand 23, N-acetyl muramyl methyl ester] | bound with similar high affinity | – | – | – | – | – |
